Measured values pooled from the literature.
Protocols differ between the studies behind these lines.
Target: Ephrin type-A receptor 8 (EPHA8, Homo sapiens, UniProt P29322)
Sequence (P29322 1-1005, as in one of the studies): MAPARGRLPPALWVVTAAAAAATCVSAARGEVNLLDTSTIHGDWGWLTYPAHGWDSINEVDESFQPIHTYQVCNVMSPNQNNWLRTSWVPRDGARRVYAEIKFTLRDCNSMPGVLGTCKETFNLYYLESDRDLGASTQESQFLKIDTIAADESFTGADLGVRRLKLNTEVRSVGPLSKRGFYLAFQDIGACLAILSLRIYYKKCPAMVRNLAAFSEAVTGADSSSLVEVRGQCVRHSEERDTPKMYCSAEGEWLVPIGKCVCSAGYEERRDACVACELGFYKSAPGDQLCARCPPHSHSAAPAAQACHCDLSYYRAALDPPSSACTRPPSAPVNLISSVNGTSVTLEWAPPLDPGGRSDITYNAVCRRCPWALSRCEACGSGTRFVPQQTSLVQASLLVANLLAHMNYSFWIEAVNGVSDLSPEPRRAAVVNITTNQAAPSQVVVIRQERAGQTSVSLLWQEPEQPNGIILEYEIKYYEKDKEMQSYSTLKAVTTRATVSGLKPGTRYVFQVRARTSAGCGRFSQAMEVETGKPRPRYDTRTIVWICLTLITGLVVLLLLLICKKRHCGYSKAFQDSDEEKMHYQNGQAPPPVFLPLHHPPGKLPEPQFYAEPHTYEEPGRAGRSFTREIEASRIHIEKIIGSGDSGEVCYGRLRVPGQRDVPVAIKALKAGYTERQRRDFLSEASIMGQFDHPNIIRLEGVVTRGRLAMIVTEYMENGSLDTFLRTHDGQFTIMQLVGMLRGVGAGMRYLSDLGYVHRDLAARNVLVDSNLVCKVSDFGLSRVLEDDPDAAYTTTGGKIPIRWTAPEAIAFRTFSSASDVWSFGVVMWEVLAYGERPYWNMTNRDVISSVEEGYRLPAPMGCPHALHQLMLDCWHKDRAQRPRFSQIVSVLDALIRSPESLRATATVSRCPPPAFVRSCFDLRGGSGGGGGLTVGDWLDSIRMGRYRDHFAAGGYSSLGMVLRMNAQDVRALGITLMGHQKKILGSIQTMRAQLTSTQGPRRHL

The remaining binding of C[C@@]1(Cc2ccc(C#N)cc2)C(=O)N(c2cc(Cl)cc(Cl)c2)c2ncc(C(=O)NC3(c4nc(C5CCC5)no4)CC3)n21 is reported as 100% (cell-free assay; competition with immobilised ligand; 1 µM).
With Cc1ccc(Nc2nccc(N(C)c3ccc4c(C)n(C)nc4c3)n2)cc1S(N)(=O)=O the inhibition was 81% (enzyme activity; inhibitor; 10 µM).
With Cc1ccc(C(=O)Nc2ccc(CN3CCN(C)CC3)c(C(F)(F)F)c2)cc1C#Cc1cnc2cccnn12 the remaining signal was 0.9% (cell-free assay; 23.5 nM).
Cc1nc(Cc2cccc(C(F)(F)F)c2)sc1-c1ccc(C(N)=O)nc1 gave a remaining binding of 100% (cell-free assay; competition with immobilised ligand; 1 µM).
With Cc1sc(C(=O)NC2COC2)cc1-n1cc(NC(=O)Nc2c(F)cccc2Cl)cn1 the remaining activity was 91.7% (enzyme activity; inhibitor; 10 µM).
CC(C)(C)c1nc(-c2cccc(NS(=O)(=O)c3c(F)cccc3F)c2F)c(-c2ccnc(N)n2)s1 has a remaining activity of 105% (enzyme activity; inhibitor; radiometric; 1 µM).
CNC(=O)c1cc2c(Oc3ccc(NC(=O)C4(C(=O)Nc5ccc(F)cc5)CC4)cc3)ccnc2cc1OC has an inhibition of 102% (enzyme activity; inhibitor; radiometric; 1 µM).
O=C(NC[C@@H]1[C@H]2CN(C(=O)OCc3cc(C(F)(F)F)cc(C(F)(F)F)c3)C[C@@H]12)c1ccc2[nH]nnc2c1 gave a remaining binding of 100% (cell-free assay; competition with immobilised ligand; 1 µM).
The inhibition of CCCS(=O)(=O)Nc1ccc(F)c(C(=O)c2c[nH]c3ncc(-c4ccc(Cl)cc4)cc23)c1F is reported as < 20% (enzyme activity; inhibitor; 1 µM).
With O=C(O)c1cc(-c2ccc(C3CCNCC3)cc2)c2ccc(-c3ccc(C(F)(F)F)cc3)cc2c1 the remaining binding was 100% (cell-free assay; competition with immobilised ligand; 1 µM).
The inhibition of COc1cc2ncnc(Nc3ccc(Oc4ccccc4)cc3C)c2cc1OC is reported as 21% (enzyme activity; inhibitor; 1 µM).
With CCCOc1ccc([C@H]2[C@H](C(=O)O)[C@@H](c3ccc4c(c3)OCO4)CN2CC(=O)Nc2c(CC)cccc2CC)cc1 the remaining binding was 98% (cell-free assay; competition with immobilised ligand; 1 µM).
With CNC(=O)c1cc(Oc2ccc(NC(=O)Nc3ccc(Cl)c(C(F)(F)F)c3)cc2)ccn1 the inhibition was 23% (enzyme activity; inhibitor; 0.3 µM).
With CC(C)(O)[C@H]1CC[C@H](Nc2ccc3ncc(-c4cccc(C(F)(F)F)c4)n3n2)CC1 the remaining activity was 84.3% (enzyme activity; inhibitor; 1 µM).
The remaining signal of O=C1NC(=O)c2cc(Nc3ccc(F)cc3)c(Nc3ccc(F)cc3)cc21 is reported as 95.5% (cell-free assay; 0.5 µM).
COc1cc(-c2cc(-c3ccc(N4CCNCC4)cc3)cnc2C)cc(OC)c1OC gave an inhibition of 10% (enzyme activity; inhibitor; 1 µM).
CCCOc1ccc(OC)c(F)c1C(=O)c1ccc(C(=O)N[C@@H]2CNC[C@H]2NC(=O)c2ccc3[nH]ncc3c2)cc1 gave a remaining activity of 95% (enzyme activity; inhibitor; 10 µM).
Cc1ccc(C(=O)NCc2ccsc2)cc1C#Cc1cn(C(C)C)c2ncnc(N)c12 gave an activity vs control of 6% (enzyme activity; inhibitor; 1 µM).
Nc1ncnc2occ(-c3ccc(NC(=O)Nc4cc(C(F)(F)F)ccc4F)cc3)c12 has a remaining signal of 0% (cell-free assay; 20 µM).
O=C1Nc2ccc(Cl)cc2C1=Cc1cc(Cl)c(O)c(Cl)c1 has a remaining signal of 91.5% (cell-free assay; 0.5 µM).
The remaining binding of CO[C@H]1CC[C@H](CNc2ccc(S(=O)(=O)NC(=O)c3ccc(N4CCN(CC5=C(c6ccc(Cl)cc6)CC(C)(C)CC5)CC4)cc3Oc3cnc4[nH]ccc4c3)cc2[N+](=O)[O-])CC1 is reported as 84% (cell-free assay; competition with immobilised ligand; 1 µM).
